Experiments:
[1] = target: Histone deacetylase 2 (Homo sapiens) (UniProt Q92769); test: Inhibition of HDAC2 in human HeLa-S3 cell lysates assessed as remaining activity at 2 x 10^-6 M preincubated for 15 mins followed by HDAC-Glo substrate addition measured after 30 to 40 mins by fluorimetric method relative to control
Procedure, shortened: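 Same antibody-capture format as the other class I isoforms. HeLa-S3 lysate added at 100 μg/mL for HDAC1 and HDAC2, 1 h at 4 °C, then washed. Inhibitor in DMSO preincubated 15 min at RT; HDAC-Glo reagent added and luminescence read after 30-40 min. Concentrations are final. Signal corrected against a well without antibody; activity expressed as % of DMSO control.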

[2] = target: Histone deacetylase 1 (Homo sapiens) (UniProt Q13547); test: Inhibition of HDAC1 in human HeLa-S3 cell lysates assessed as remaining activity at 8 x 10^-6 M preincubated for 15 mins followed by HDAC-Glo substrate addition measured after 30 to 40 mins by […] relative to control
[3] = target: Histone deacetylase 3 (Homo sapiens) (UniProt O15379); test: Inhibition of HDAC3 in human HeLa-S3 cell lysates assessed as remaining activity at 5 uM preincubated for 15 mins followed by HDAC-Glo substrate addition measured after 30 to 40 mins by […] relative to control
Procedure, shortened: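 Antibody-capture (ELISA-type) assay: HDAC antibody coated in carbonate/bicarbonate buffer pH 9.4, wells blocked with 5% milk in TBST. HeLa-S3 lysate added at 1 mg/mL for HDAC3, 1 h at 4 °C, then washed. Inhibitor in DMSO preincubated 15 min at RT in HDAC-Glo buffer. HDAC-Glo reagent added, luminescence read after 30-40 min. Concentrations are final. Background = no-antibody well; activity given as % of DMSO control.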

Chain of Histone deacetylase 1 (Homo sapiens) (Q13547 whole entry): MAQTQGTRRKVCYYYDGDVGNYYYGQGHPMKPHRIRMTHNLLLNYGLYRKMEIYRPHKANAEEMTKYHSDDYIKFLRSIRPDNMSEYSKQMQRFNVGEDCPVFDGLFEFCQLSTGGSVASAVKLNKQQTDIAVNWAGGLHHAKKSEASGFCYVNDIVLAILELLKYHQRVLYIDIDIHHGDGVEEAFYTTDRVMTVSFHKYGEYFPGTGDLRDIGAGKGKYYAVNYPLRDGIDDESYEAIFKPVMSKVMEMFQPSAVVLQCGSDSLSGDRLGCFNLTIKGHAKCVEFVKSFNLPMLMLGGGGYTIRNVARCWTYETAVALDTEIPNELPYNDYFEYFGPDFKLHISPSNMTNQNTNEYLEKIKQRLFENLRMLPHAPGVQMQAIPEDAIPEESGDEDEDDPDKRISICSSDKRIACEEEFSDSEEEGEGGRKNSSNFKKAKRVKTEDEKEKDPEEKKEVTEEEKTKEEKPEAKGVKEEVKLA
Chain of Histone deacetylase 2 (Homo sapiens) (Q92769 whole entry, canonical isoform): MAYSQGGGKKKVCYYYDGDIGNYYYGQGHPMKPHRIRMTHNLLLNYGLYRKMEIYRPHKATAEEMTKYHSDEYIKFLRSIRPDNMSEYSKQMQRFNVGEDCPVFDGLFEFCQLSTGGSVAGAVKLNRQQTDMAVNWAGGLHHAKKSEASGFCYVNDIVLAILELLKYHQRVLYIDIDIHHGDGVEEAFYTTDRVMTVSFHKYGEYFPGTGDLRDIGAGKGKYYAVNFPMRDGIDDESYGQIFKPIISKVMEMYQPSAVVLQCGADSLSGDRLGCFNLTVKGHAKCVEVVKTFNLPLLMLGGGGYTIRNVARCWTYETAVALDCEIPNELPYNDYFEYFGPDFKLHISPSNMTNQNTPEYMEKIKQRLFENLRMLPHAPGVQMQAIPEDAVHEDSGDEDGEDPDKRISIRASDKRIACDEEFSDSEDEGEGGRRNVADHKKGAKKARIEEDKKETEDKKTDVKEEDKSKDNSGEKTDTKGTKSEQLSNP
Chain of Histone deacetylase 3 (Homo sapiens) (O15379 whole entry): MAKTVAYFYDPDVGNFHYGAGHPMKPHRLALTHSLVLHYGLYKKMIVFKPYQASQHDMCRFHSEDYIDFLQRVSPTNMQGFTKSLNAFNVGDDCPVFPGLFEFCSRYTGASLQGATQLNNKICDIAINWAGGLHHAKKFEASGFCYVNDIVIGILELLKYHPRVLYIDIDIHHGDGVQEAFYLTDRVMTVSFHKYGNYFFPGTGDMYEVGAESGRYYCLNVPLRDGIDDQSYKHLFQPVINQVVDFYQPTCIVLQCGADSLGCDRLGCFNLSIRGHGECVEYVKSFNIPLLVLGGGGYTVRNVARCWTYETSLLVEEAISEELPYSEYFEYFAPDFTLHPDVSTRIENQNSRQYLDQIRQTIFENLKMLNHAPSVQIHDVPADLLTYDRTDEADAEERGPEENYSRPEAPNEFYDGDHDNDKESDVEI

| Compound | Activity [1] | Activity [2] | Activity [3] |
| --- | --- | --- | --- |
| CCC(CCCC(=O)Nc1ccccc1)CCC(=O)NO (stereo not drawn) | 69% | 32% | – |
| O=C(CCC(CCCC(=O)Nc1ccccc1)Cc1ccccc1)NO (racemic) | – | – | 90% |
